Screening data from PubChem BioAssay.
Diaphorase act – compounds boosting diaphorase resazurin reduction – biochemical, uHTS, resorufin fluorescence, counter-screen for diaphorase-coupled primary assays, primary screen | 0.005% of 190,000 active | Diaphorase/resazurin coupled assay, 16 min; hits give high values; 1 = vehicle wells, 0 = NADH-free wells | activation factor at 20 µM;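 active = diaphorase activity raised at least twofold by the compound at 20 µM; inactive = activation factor below 2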
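Material: Purified diaphorase enzyme from Clostridium kluyveri | Buffer or medium: 50 mM HEPES pH 7.4 with 4.542 mM MgCl2, 0.005% Tween 20 | Times: 16 min enzyme reaction, ambient temperature | Signal: Red resorufin fluorescence at 544/590 nm excitation/emission | Measure: Increased resorufin signal from activators or reducing compounds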
Lmaj promast – Leishmania major promastigote growth inhibition, primary screen; Leishmania major promastigotes, resazurin fluorescence viability; AID 1063, 2008; 9% of 200,000 active; inhibition, % at 10 µM;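 note: promastigotes grown with compound for 44 hours at 28 °C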
Diaph inh CS – diaphorase inhibitors and chemical oxidizers, primary screen, counter-screen for diaphorase-coupled primary assays, biochemical, uHTS, resorufin fluorescence. inhibition, % at 20 µM. diaphorase resazurin-to-resorufin fluorescence, NADH, 16 min; bacterial (C. kluyveri) enzyme, not human. 0.69% of 190,000 active;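 active = primary screen inhibition at 20 µM above a set limit, cut at about 50% in these data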;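 note: plate controls were DMSO with full reaction for no effect and wells lacking NADH for full effect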
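Test system: bacterial diaphorase enzyme (C. kluyveri); Quantity: 0.14 U/mL diaphorase, enzyme working solution; Times: reaction incubation of 16 min at room temperature; Measured by: fluorescence of resorufin formed from resazurin, Ex 544/Em 590 nm; Benchmarks: positive control minus NADH, DMSO neutral control.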
G6PDH counter – L. mesenteroides G6PDH inhibitors, counter-screen for G6PDH-coupled screening assays, biochemical, Leuconostoc mesenteroides enzyme; glucose-6-phosphate dehydrogenase [Leuconostoc mesenteroides]; Purified L. mesenteroides G6PDH, diaphorase/resazurin coupled fluorescence, 45 min; inhibition, % at 5 µM; 0.12% of 200,000 active
WT yeast gro inh – growth inhibition of WT strain, primary screen, mitochondrial fusion inhibitor project, WT and mutant strains, chemical genetic; mitochondrial fusion phenotypic screen; inhibition, % at 10 µM; 2.1% of 190,000 active; AID 1362, 2008; in the data active = inhibition above about 58%; tested in S. cerevisiae
L major 1uM – Leishmania major promastigote growth inhibition, confirmation, 1 µM repeat of primary hits | inhibition, % at 1 µM | AID 1258, 2008 | 13% of 1,100 active | shares compounds with Lmaj promast | L. major promastigote growth, resazurin fluorescence, 48 h;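 active = inhibition above about 50% in both repeat tests, limit read from the data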
* = called active by the depositor; x = not tested or not shown. An excerpt weighted towards active compounds, which were near 11% of everything screened. Cut-off read from the data, not from the text of the source, unless noted: active = inhibition above about 50%; inactive = the rest.

SMILES	Diaphorase act	Lmaj promast	Diaph inh CS	G6PDH counter	WT yeast gro inh	L major 1uM
COc1ccc(F)cc1C(=O)C1CCCN(Cc2ccc(Sc3nncn3C)o2)C1 (centres undefined)	0.9	14	9	-3	5	x
CCN(CC)S(=O)(=O)c1ccc(-c2nnc(SCc3nnc(-c4ccccc4)o3)o2)cc1	1	6	2	14	11	x
CCOC(=O)c1c(CSC(=N)N)n(-c2ccc(C)cc2)c2cc(Br)c(OC(C)=O)cc12	1.3	53*	-28	13	3	-7
OCCNCCOc1ccccc1-c1ccccc1	0.9	1	14	4	-8	x
Cc1ccccc1CS(=O)(=O)CCC(=O)NCc1ccccn1	1	-2	1	2	7	x
O=C(CC(=O)NC1CCCCC1)N/N=C/c1ccccc1F	1	5	2	0	-8	x
COc1ccc(CNC(=O)CSc2nc3[nH]ncc3c(=O)n2-c2ccccc2Br)cc1	0.8	-3	16	8	-17	x
COc1ccc2c(c1)C(=O)[C@@H](O)[C@H](c1ccc(OC)c(Br)c1)O2	1	98*	4	14	25	-58
COC(=O)N/N=C/c1cccs1	1	-5	-4	7	-18	x
CCOc1cc(Cl)c(NC(=O)CC)cc1OCC	1	-4	0	3	1	x
COC(=O)Cc1c[nH]c2cccc(OCC(O)CN(Cc3ccc([N+](=O)[O-])cc3)C(C)(C)C)c12 (centres undefined)	0.9	39	6	10	10	x
CCOC(=O)C1(Cc2cccc(Cl)c2)CCCN(CCO)C1 (centres undefined)	0.9	-5	14	16	8	x
O=C(O)c1nn(-c2cccc(Cl)c2)c(=O)cc1O	0.9	-5	14	9	0	x
O=C(OCc1ccccc1)c1cn(-c2ccccc2)nc1-c1ccncc1	0.9	69*	10	4	11	9
Cc1[nH]c2ccccc2c1C(=O)CN1CCN(C2CCCCC2)CC1	0.9	-4	13	3	-1	x
CC(NC(N)=O)C(=O)Nc1ccc(Cl)c(S(=O)(=O)Nc2ccc(Br)cc2)c1 (centres undefined)	0.9	-8	14	2	-5	x
Cc1ccc(NC(=O)CN(C)Cc2nc3c(Br)cc(Br)cc3c(=O)[nH]2)cc1	0.8	-7	19	1	5	x
CCc1ccc2c(Cl)c(C(=O)N/N=C/c3c[nH]c4ccccc34)sc2c1	0.7	42	25	3	40	x
CCOC(=O)c1c(-c2ccc(F)cc2)csc1NC(=O)CCN1CCOCC1	0.9	93*	13	-8	36	77*
Cc1ccc(CN=C2Nc3ccccc3CS2)cc1	0.9	86*	14	2	18	17
COc1ccc(-n2c(C)cc(C(=O)CSc3nn4c(=O)c(C(C)(C)C)nnc4s3)c2C)cc1	0.7	64*	33	2	2	6
CCOC(=O)N=Nc1c2ccccc2c2nc3no[nH]c3nc12	0.8	101*	20	55*	96*	100*
CC(C)c1ccc(/C=N/Nc2ccc(C(=O)O)cc2)cc1	0.9	57*	13	9	29	-20
CC(C)N(C(=O)COC(=O)c1ccccc1C(=O)c1ccc(Cl)c([N+](=O)[O-])c1)C(C)C	0.8	32	23	4	19	x
Cc1cccc2c(CC(=O)O)noc12	1	79*	2	10	1	-3
CCOC(=O)c1ccc(NC(=S)N2CCSC2c2ccc(Cl)cc2)cc1 (centres undefined)	0.8	60*	16	9	60*	-11
CCOc1ccc(CC(=O)N2CCN(c3ccc(N4CCOCC4)nn3)CC2)cc1OCC	0.9	-8	5	-14	0	x
Cc1ccc(S(=O)(=O)c2ccc(Oc3cccc(C)c3)cc2)cc1	0.9	74*	6	1	13	85*
Cc1ccc2c(c1)C1CN(C)CCC1N2C(=S)NC(=O)c1ccc(Br)cc1 (centres undefined)	0.8	99*	22	-3	-7	-7
CNC(=O)Nc1ccc2snnc2c1	0.9	-7	7	-1	2	x
